Compounds with a hit are over-represented: about 9.6% of the library has one in this group of screens.
PMI act hi M6P: increases human PMI activity with near-saturating mannose 6-phosphate; activation factor at 20 µM; AID 1216; coupled PMI enzyme assay, resazurin fluorescence, 20 min; stronger effect = higher value; 1 = untreated enzyme, 0 = substrate-free blank; hit rate 0.34% among 190,000; P34949;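 active = activation factor of 2 or more at 20 µM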
Target sequence (P34949 whole entry, looked up): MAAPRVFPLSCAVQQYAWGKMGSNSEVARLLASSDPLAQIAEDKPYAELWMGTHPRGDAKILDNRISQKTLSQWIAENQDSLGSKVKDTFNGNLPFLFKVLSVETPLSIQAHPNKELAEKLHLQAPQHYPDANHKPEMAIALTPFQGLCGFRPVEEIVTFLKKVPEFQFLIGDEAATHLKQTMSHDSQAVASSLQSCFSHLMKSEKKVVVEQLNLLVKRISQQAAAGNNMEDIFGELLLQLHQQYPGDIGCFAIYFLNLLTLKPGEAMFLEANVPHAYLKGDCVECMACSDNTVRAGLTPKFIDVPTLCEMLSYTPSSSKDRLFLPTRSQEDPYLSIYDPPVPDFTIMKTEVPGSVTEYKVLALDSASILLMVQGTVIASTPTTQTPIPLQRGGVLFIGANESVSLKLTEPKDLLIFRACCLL
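test system = human PMI in coupled enzyme assay | medium = HEPES-buffered pH 7.4 with magnesium and detergent | also added = 1.0 mM mannose-6-phosphate substrate with 0.22 mM NADP+ | compound = 20 µM single dose | times = 20 min incubation at room temperature | measured by = resorufin fluorescence (Ex 544/Em 590 nm) from resazurin via diaphorase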
L major viab: inhibitors of Leishmania major promastigote growth; Leishmania major promastigotes, resazurin fluorescence viability; hit rate 9% among 200,000; inhibition, % at 10 µM; in the data active = inhibition above about 50%;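 also: promastigotes grown with compound for 44 hours at 28 °C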
HCT116 bCat-KO: beta-catenin-lacking colon tumor cell growth suppression; HCT116 beta-catenin knockout viability, CellTiter-Glo, 60 h; stronger effect = lower value; viability, % at 10 µM; hit rate 1.5% among 140,000; AID 818;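 active = viability at or under a set limit, the compound median less 4 SD, cut at about 6% in these data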
PMI activator: increases human mannose-6-phosphate isomerase activity; P34949; purified human PMI, coupled resazurin fluorescence, 20 min; stronger effect = higher value; 1 = vehicle control, 0 substrate-free wells; activation factor at 20 µM; hit rate 0.005% among 190,000;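 active = activation factor of 2 or more at 20 µM, relative to plate controls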
PTEN del growth: suppresses growth of cells with PTEN deletion | HCT116 PTEN-null viability, CellTiter-Glo, 60 h; stronger effect = lower value | viability, % at 10 µM | hit rate 1.2% among 140,000;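 active = viability at or below a set limit, 4 SD under the median of all tested compounds, cut at about 3.7% in these data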;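 also: PTEN knockout HCT116 line with beta catenin targeted HCT116 as companion control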
L major 1uM: blocks Leishmania major promastigote growth at 1 uM, repeat screen. L. major promastigote growth, resazurin fluorescence, 48 h. hit rate 13% among 1,100. inhibition, % at 1 µM. shares compounds with L major viab;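 active = inhibition above about 50% in both repeat tests, limit read from the data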
Hits are given with their value; . = inactive; / = no result shown; ! = repeats disagree.

SMILES	PMI act hi M6P	L major viab	HCT116 bCat-KO	PMI activator	PTEN del growth	L major 1uM
CC(C)=N/N=C(\c1cccc([N+](=O)[O-])c1)C12CN3CN(CN(C3)C1)C2	.	51	.	.	.	.
O=C(/C=C/c1ccc(F)cc1)NCC1(c2ccccc2)CCOCC1	.	.	.	.	.	/
N/C(=N\OC(=O)CCC1CCCCC1)c1ccc([N+](=O)[O-])cc1	.	76	.	.	.	.
Cc1ccc(S(=O)(=O)CC(O)COc2ccc(C#N)cc2)cc1 (stereo not given)	.	.	/	.	/	/
Cc1ccccc1-n1nnnc1Sc1nnnn1-c1ccccc1	.	100	2.0	.	1.3	.
CN(Cc1ccccc1)C(=O)CC(c1ccccc1)c1cc(Cl)ccc1O (stereo not given)	.	81	.	.	.	.
N#CC(c1ccc(Cl)cc1)c1cccc(Cl)n1 (stereo not given)	.	.	/	.	/	/
O=C1/C(=C/c2ccncc2)SC(=S)N1C1CCCCC1	.	.	.	.	.	/
CS(=O)(=O)c1cnc(-c2cccnc2)nc1N	.	.	/	.	/	/
C1=CN2CCC1C(c1ccccc1)C2 (stereo not given)	.	79	.	.	.	.
c1cnc2c(c1)ccc1cccnc12	.	100	6.0	.	.	52!
O=C1CC(NCc2ccncc2)C(=O)N1c1ccccc1 (stereo not given)	.	.	.	.	.	/
Cc1nn(-c2ccccc2)c2c1C(O)n1c(nc3ccccc31)S2 (stereo not given)	.	58	.	.	.	.
Fc1ccc(-n2nnc(-c3cnc4ccccc4c3)n2)cc1	.	.	/	.	/	/
CC(=O)NCCNc1ccc([N+](=O)[O-])cn1	.	62	.	.	.	.
CNC(=O)CN(C)S(=O)(=O)c1ccc(F)cc1	.	.	.	.	.	/
CCOc1cc(CNCCSc2nnnn2C)cc(Br)c1OCc1ccccc1F	.	.	.	.	.	/
O=C(O)CC1CCC(=C(Cl)Cl)C1 (stereo not given)	.	95	.	.	.	.
CCc1ccc2c(c1)/C(=N/OC)C(=O)N2	.	.	.	.	.	/
CCCCCn1c(=N)n(CC(O)COc2ccccc2OC)c2ccccc21 (stereo not given)	.	83	2.6	.	.	.
CCOC1(OCC)C(c2ccc(Cl)cc2)C(C#N)(C#N)C1(OCC)OCC (stereo not given)	.	100	.	.	.	.
Cn1c(SC2=CS(=O)(=O)c3ccccc32)nc2ccccc21	.	99	2.5	.	1.4	.
CCOC1(OCC)C(c2ccc(N)cc2)C(C#N)(C#N)C1(OCC)OCC (stereo not given)	.	63	.	.	/	.
CN1/C(=C\C=N\O)C(C)(C)c2ccccc21	.	.	/	.	/	/
O=C1CC(c2ccccc2Br)c2cc3c(cc2N1)CCC3 (stereo not given)	.	100	/	.	/	88
SMILES	PMI act hi M6P	L major viab	HCT116 bCat-KO	PMI activator	PTEN del growth	L major 1uM
O=C(/C=C/c1ccccc1)CC(O)(c1ccccc1)C(F)(F)F (stereo not given)	.	100	3.9	.	/	76
COc1cccc(-n2c(Cc3cc(=O)[nH]c(=O)[nH]3)nnc2SCc2cccc(C(F)(F)F)c2)c1	.	.	/	.	/	/
CC(C)COc1ccc(C(=O)OCCN2CCOCC2)c(O)c1	.	.	.	.	.	/
O=C(OCc1ccc2c(c1)OCO2)c1ccc(S(=O)(=O)N2CCCC2)cc1	.	.	.	.	.	/
N#Cc1ccc(NC(=S)Nc2ccccc2)cc1	.	62	.	.	.	.
CC(C)(C)C(=O)Nc1nc(C2CCCN2S(=O)(=O)c2ccc(Cl)cc2)cs1 (stereo not given)	.	.	.	.	.	/
S=c1[nH]ccn1-c1cccc(Cl)c1	.	59	.	.	.	.
CCOC(=O)c1ccc(N2C(=O)CC(C(=O)OC)=C2C)cc1	.	86	.	.	.	.
Cc1cccc(N2N=C(C(=O)Nc3nc(C)cs3)CCC2=O)c1	.	.	/	.	/	/
CCNC(=S)N(CCc1cccc(C)c1)Cc1cc2cc(OC)c(OC)cc2[nH]c1=O	.	.	.	.	.	/
CCOC(=O)c1cnc(-n2nc(C)cc2C)nc1Nc1ccc(N(C)C)cc1	.	91	.	.	.	.
Cc1nc2ccccn2c(=O)c1CCN1CCC(C(=O)c2ccc(F)cc2)CC1	.	97	.	.	.	.
CC1=C(OC(=O)C(C)(C)C)C(C)(C)C(c2ccccc2)OC1=O (stereo not given)	.	55	.	.	.	.
N=C(N)c1ccc(OCCCCCOc2ccc(C(=N)N)cc2)cc1	.	100	.	.	.	100
CCCc1cc(=O)oc2c(CN3CCCC3)c(O)ccc12	.	.	.	.	.	/
c1ccc(-c2n[nH]c(-c3ccccn3)n2)nc1	.	100	.	.	.	.
CCN1CCCC1CNS(=O)(=O)c1ccc(C(=O)Nc2ccccc2)cc1 (stereo not given)	.	.	.	.	.	/
CCN1CCN(CC(O)COc2cccc(OC)c2)CC1 (stereo not given)	.	.	.	.	.	/
COc1ccc2nc(N3C(=O)/C(=C/c4ccccc4)NC3=S)sc2c1	.	61	.	.	.	.
Cc1ccc(CNC(=O)c2cn(C3CCCCC3)c(=O)c3c2c2ccccc2n3C)o1	.	53	.	.	.	.
CN(C)S(=O)(=O)c1cccc(NC(=O)CCSc2ccc(Cl)cc2)c1	.	.	.	.	.	/
Cc1ccc(Cl)cc1NC(=O)Nc1cccs1	.	.	/	.	/	/
CC(=O)N(C)c1ccc(NC(=O)c2cnn(C)c2)cc1	.	.	.	.	.	/
O=C(N/N=C\c1ccc(CN(Cc2ccc(Cl)cc2)S(=O)(=O)c2ccccc2)o1)C(=O)Nc1ccc(F)cc1	.	81	.	.	.	.
Clc1ccc2[nH]cc(-c3nnnn3-c3ccc4ccccc4c3)c2c1	.	99	.	.	.	86
SMILES	PMI act hi M6P	L major viab	HCT116 bCat-KO	PMI activator	PTEN del growth	L major 1uM
CCCCOCCCNC(=O)c1ccc(OCC)cc1	.	.	.	.	.	/
Cn1cc(/C=N/n2cnc3sc4c(c3c2=O)CCCC4)c2ccccc21	.	.	.	.	.	/
Cn1c(-c2ccc(C=O)s2)nc2c3ccccc3c3ccccc3c21	.	68	.	.	.	.
CC12CCC(O)CC1=CCC1C2CCC2(C)C1CCC21CCC(=O)O1 (stereo not given)	.	68	.	.	.	.
CC(=O)Oc1c(C)cc(O)c2ccccc12	.	82	.	.	.	.
O=C(CN1CCC(NC(=O)Nc2ccccc2-c2ccccc2)CC1)NCc1ccco1	.	.	.	.	.	/
CCCSc1nnc(Sc2nnnn2-c2ccccc2)s1	.	88	.	.	.	.
COc1cccc(NC(=O)Cc2nc(-c3ccccc3)sc2-c2ccc(C)cc2)c1	.	.	.	.	.	/
